The results in this text go back to ChEMBL document CHEMBL3286351, “Antibacterial evaluation of structurally amphipathic, membrane active small cationic peptidomimetics: synthesized by incorporating 3-amino benzoic acid as peptidomimetic element” (Eur J Med Chem, 2014).

Molecules are shown by their SMILES. Converted amounts (≈) assume the structure as drawn. Where a SMILES comes first, the peptide text is derived from it. [ ]: non-standard residue; d: D form. 3Abz = Nc1cccc(C(=O)O)c1; Orn = NCCC[CH](N)C(=O)O A value given as a limit tells only on which side of the number the result lay.

Data set [1] concerns Staphylococcus epidermidis. Nature of the data set: Antibacterial activity against methicillin-resistant Staphylococcus epidermidis ATCC 51625 assessed as growth inhibition after 18 hrs by CLSI microdilution broth assay. In kind it is functional. The note with it: ATCC 51625, 18 h. Summed up:
(§1)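 Modified CLSI broth microdilution in Mueller-Hinton broth. Wells held 90 µL of about 2 × 10^5 CFU/mL inoculum plus 10 µL of serially diluted peptidomimetic, range 0.7-100 µg/mL. Plates were incubated overnight with agitation at 37 °C and absorbance read at 600 nm after 18 h. Controls: inoculum without compound, and uninoculated broth. Run in triplicate.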

A short description of data set [2]: Induction of hemolysis in human RBC assessed as hemoglobin release after 1 hr by microtiter plate reader analysis. In kind it is cell-based, Erythrocyte. The note with it: for HC10: erythrocyte, 1 h; for HC50 at 1 h: red blood cells. Summed up:
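Freshly isolated human RBCs washed three times in PBS (35 mM phosphate, 150 mM NaCl, pH 7.2) and used as a 4% (v/v) suspension. Mixed 1:1 with twofold serial dilutions of compound, incubated 1 h at 37 °C without agitation, then centrifuged. Supernatant A540 read. PBS defined 0% and 1% Triton X-100 defined 100% lysis; HC50 and HC10 derived.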

Data set [3] in a line: Selectivity ratio of HC50 for hemolysis in human RBC to MIC for Staphylococcus aureus.
Data set [4] is described as follows: Retention time of the compound by HPLC analysis. In kind it is physicochemical. Summed up: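 Analytical RP-HPLC on a C18 column (5 µm, 4.6 × 250 mm) at room temperature. Run a linear gradient of 0.5-60% acetonitrile containing 0.05% TFA against water containing 0.05% TFA at 0.5 mL/min.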
The next data set deals with Escherichia coli. Description: Antibacterial activity against Escherichia coli MTCC 723 assessed as growth inhibition after 18 hrs by CLSI microdilution broth assay. In kind it is functional. As to conditions: MTCC 723, 18 h.
A further data set has as its system Pseudomonas aeruginosa. Nature of the data set: Antibacterial activity against Pseudomonas aeruginosa MTCC 2295 assessed as growth inhibition after 18 hrs by CLSI microdilution broth assay. It counts as functional. The note with it: MTCC 2295, 18 h.
In data set [5] the test system is Staphylococcus aureus. Description: Antibacterial activity against Staphylococcus aureus MTCC 3160 assessed as growth inhibition after 18 hrs by CLSI microdilution broth assay. It counts as functional. As to conditions: MTCC 3160, 18 h.
A further data set deals with Bacillus subtilis. Description: Antibacterial activity against Bacillus subtilis MTCC 2763 assessed as growth inhibition after 18 hrs by CLSI microdilution broth assay. In kind it is functional. As to conditions: MTCC 2763, 18 h.
Data set [6] has as its system Staphylococcus aureus. Nature of the data set: Antibacterial activity against methicillin-resistant Staphylococcus aureus ATCC BAA-1720 assessed as growth inhibition after 18 hrs by CLSI microdilution broth assay. In kind it is functional. The note with it: ATCC BAA-1720, 18 h. Summed up:
as §1

Turning to `N=C(N)NCCCC(NC(=O)C(CCCNC(=N)N)NC(=O)c1cccc(NC(=O)C(Cc2c[nH]c3ccccc23)NC(=O)C(N)Cc2c[nH]c3ccccc23)c1)C(N)=O` (stereo not given) (H-WW[3Abz]RR-NH2; configuration not given here), the MIC was determined as 75 mg/L (≈ 91.4 µM) in data set [1]; 120 mg/L (≈ 146 µM) in the data set on Escherichia coli; 125 mg/L (≈ 152 µM) in the data set with Pseudomonas aeruginosa; 50 mg/L (≈ 60.9 µM) in the data set on Staphylococcus aureus [5]; 70 mg/L (≈ 85.3 µM) with Bacillus subtilis; 50 mg/L (≈ 60.9 µM) in the data set on Staphylococcus aureus [6]. The HC10 in [2] is 150 µg/mL. Moreover, the HC50 at 1 h in data set [2] stood at 400 µg/mL. The Selectivity ratio in data set [3] was 8. Further, the Retention_time in data set [4] turned out to be 25.377 min.
Take `NCCCC(NC(=O)C(CCCN)NC(=O)c1cccc(NC(=O)C(Cc2c[nH]c3ccccc23)NC(=O)C(CCCN)NC(=O)C(N)Cc2c[nH]c3ccccc23)c1)C(N)=O` (stereo not given) (H-W[Orn]W[3Abz][Orn][Orn]-NH2; configuration not given here): the MIC in data set [1] amounted to 20 mg/L (≈ 23.5 µM); in the data set with Escherichia coli, 70 mg/L (≈ 82.3 µM); with Pseudomonas aeruginosa, 75 mg/L (≈ 88.1 µM); with Staphylococcus aureus [5], 25 mg/L (≈ 29.4 µM); in the data set with Bacillus subtilis, 40 mg/L (≈ 47 µM); in the data set with Staphylococcus aureus [6], 25 mg/L (≈ 29.4 µM). For the same compound, the HC10 in [2] was determined as 175 µg/mL. For the same compound, the HC50 at 1 h in data set [2] amounted to 450 µg/mL. Also, the Selectivity ratio in data set [3] is 18. Besides, the Retention_time in data set [4] came out at 24.782 min.
As to `NCCCC(NC(=O)C(Cc1c[nH]c2ccccc12)NC(=O)c1cccc(NC(=O)C(CCCN)NC(=O)C(CCCN)NC(=O)C(N)Cc2c[nH]c3ccccc23)c1)C(N)=O` (stereo not given) (H-W[Orn][Orn][3Abz]W[Orn]-NH2; configuration not given here), the MIC worked out at 40 mg/L (≈ 47 µM) in data set [1]; 75 mg/L (≈ 88.1 µM) in the data set with Escherichia coli; 100 mg/L (≈ 118 µM) with Pseudomonas aeruginosa; 40 mg/L (≈ 47 µM) in the data set with Staphylococcus aureus [5]; 75 mg/L (≈ 88.1 µM) in the data set with Bacillus subtilis; 50 mg/L (≈ 58.8 µM) in the data set on Staphylococcus aureus [6]. Further, in data set [2], the HC10 is 170 µg/mL. Also, the HC50 at 1 h in data set [2] was 500 µg/mL. Moreover, in data set [3], the Selectivity ratio is 12.5. The Retention_time in [4] was 24.193 min.
On to `NCCCC(N)C(=O)NC(Cc1c[nH]c2ccccc12)C(=O)NC(Cc1c[nH]c2ccccc12)C(=O)Nc1cccc(C(=O)NC(CCCN)C(=O)NC(CCCN)C(N)=O)c1` (stereo not given) (H-[Orn]WW[3Abz][Orn][Orn]-NH2; configuration not given here), for which the MIC in [1] came to 50 mg/L (≈ 58.8 µM); with Escherichia coli, 100 mg/L (≈ 118 µM); with Pseudomonas aeruginosa it was 100 mg/L (≈ 118 µM); in the data set on Staphylococcus aureus [5], 50 mg/L (≈ 58.8 µM); in the data set with Bacillus subtilis, 100 mg/L (≈ 118 µM); in the data set on Staphylococcus aureus [6], 50 mg/L (≈ 58.8 µM). Further, in data set [2], the HC10 was determined as 150 µg/mL. For the same compound, the HC50 at 1 h in data set [2] came to 440 µg/mL. Further, the Selectivity ratio in [3] was determined as 8.8. In addition, the Retention_time in data set [4] came out at 23.979 min.
Regarding `NCCCC(N)C(=O)NC(Cc1c[nH]c2ccccc12)C(=O)Nc1cccc(C(=O)NC(Cc2c[nH]c3ccccc23)C(=O)NC(CCCN)C(N)=O)c1` (stereo not given) (H-[Orn]W[3Abz]W[Orn]-NH2; configuration not given here), the MIC in [1] turned out to be 15 mg/L (≈ 20.4 µM); in the data set on Escherichia coli it was 50 mg/L (≈ 67.9 µM); in the data set on Pseudomonas aeruginosa it was 40 mg/L (≈ 54.3 µM); in the data set with Staphylococcus aureus [5], 17.5 mg/L (≈ 23.7 µM); with Bacillus subtilis, 50 mg/L (≈ 67.9 µM); with Staphylococcus aureus [6], 20 mg/L (≈ 27.1 µM). Also, the HC10 in data set [2] came to 190 µg/mL. The HC50 at 1 h in data set [2] is > 500 µg/mL. Also, the Selectivity ratio in [3] was > 28.6. In data set [4], this compound yielded a Retention_time of 24.231 min.
Consider `NCCCC(N)C(=O)NC(CCCN)C(=O)NC(Cc1c[nH]c2ccccc12)C(=O)NC(Cc1c[nH]c2ccccc12)C(=O)NC(CCCN)C(N)=O` (stereo not given) (H-[Orn][Orn]WW[Orn]-NH2; configuration not given here), for which the MIC in [1] came to 100 mg/L (≈ 137 µM); in the data set with Escherichia coli it was 120 mg/L (≈ 164 µM); in the data set with Pseudomonas aeruginosa, 150 mg/L (≈ 205 µM); with Staphylococcus aureus [5], 70 mg/L (≈ 95.6 µM); with Bacillus subtilis it was 100 mg/L (≈ 137 µM); with Staphylococcus aureus [6] it was 100 mg/L (≈ 137 µM). In data set [2], the HC10 turned out to be 100 µg/mL. For the same compound, the HC50 at 1 h in [2] came to 310 µg/mL. Moreover, the Selectivity ratio in data set [3] was found to be 4.42. In data set [4], this compound had a Retention_time of 26.672 min.
